Screens (PubChem BioAssay)
TDP2 absorb: TDP2 (human) inhibition, absorbance primary screen; inhibition, % at 12.8 µM; recombinant TDP2, T5PNP hydrolysis, p-nitrophenol absorbance 415 nm; O95551; actives 0.34% (n = 370,000); AID 720702;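 active = inhibition above the mean of all tested compounds plus 3 SD, set per campaign, cut at about 25% in these data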
Target sequence (O95551 whole entry, looked up): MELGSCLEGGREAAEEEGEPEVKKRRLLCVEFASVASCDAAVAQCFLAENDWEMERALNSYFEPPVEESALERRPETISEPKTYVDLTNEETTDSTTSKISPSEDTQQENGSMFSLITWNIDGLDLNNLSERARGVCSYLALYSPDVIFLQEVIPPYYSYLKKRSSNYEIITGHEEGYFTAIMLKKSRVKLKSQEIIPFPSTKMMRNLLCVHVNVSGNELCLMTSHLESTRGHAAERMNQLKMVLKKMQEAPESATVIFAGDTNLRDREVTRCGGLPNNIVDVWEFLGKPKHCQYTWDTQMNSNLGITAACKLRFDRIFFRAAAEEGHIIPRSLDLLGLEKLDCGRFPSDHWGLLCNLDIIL
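Incubation: 2 h at 37 °C; Test system: recombinant human TDP2; Quantity: enzyme 120 nM; Read-out basis: percent inhibition; Medium: 50 mM Tris-HCl pH 7.5 with Mg2+, KCl, DTT, BSA; Repeats: single replicate; Compound: 12.8 µM single point, 1% DMSO; Signal: epi absorbance; Reagent: 5 mM T5PNP chromogenic substrate; Benchmarks: no-enzyme high, DMSO-plus-enzyme low.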
LEDGF integ inh: blocks HIV-1 LEDGF/p75-dependent DNA integration | TR-FRET IN-LEDGF/p75 DNA integration, Eu/Cy5 | inhibition, % at 3.7 µM | AID 743269 | actives 0.64% (n = 370,000);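 active = inhibition above the screen-wide mean plus 3 SD, cut at about 13% in these data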;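 note: signal is the Cy5 over europium emission ratio at 671 and 618 nm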
UHRF1 binding: human UHRF1 methylated DNA binding inhibitors | Q96T88 | UHRF1 binding to methylated oligo, TR-FRET | inhibition, % at 4.4 µM | actives 0.75% (n = 370,000); in the data active = inhibition above about 21%;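 note: UHRF1 SRA domain binding a hemimethylated CpG hairpin DNA probe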
MBD2 DNA inh: blocks human MBD2 binding to methylated DNA; Q9UBB5; TR-FRET, MBD2 binding to methylated oligonucleotide; inhibition, % at 4.4 µM; actives 0.31% (n = 370,000); in the data active = inhibition above about 13%
TDP2 confirm: human TDP2 inhibition, confirmation. shares compounds with TDP2 absorb. recombinant human TDP2, absorbance read-out. inhibition, % at 12.8 µM. actives 22% (n = 1,100). AID 743263; in the data active = inhibition above about 25%
Of the large screens only hits and unclear results are named; the others gave an inactive call (follow-up assays come after a bar, where shown). Only some compounds are listed: those with a hit (about 1.6% of all), similar ones and a draw of the others.

CON(C)C(=O)C(C)(C)CC#CCN(CC#Cc1ccccc1)S(=O)(=O)c1ccc(C)cc1	none
COCC1CN(CCc2ccc(F)cc2)S(=O)(=O)c2c(OCCN3C(=O)[C@@H]4[C@H](C3=O)[C@@H]3C=C[C@H]4C3)cccc2O1 (some centres not stated)	none
COc1cccc(NC(=O)NC2CCCCN(Cc3ccc(C)cc3)C2=O)c1 (configuration not stated)	none
COc1ccc(Nc2nnc(-c3ccc4c(c3)OCO4)o2)cc1	none
Cc1cc(NC(=O)COc2ccccc2)n(-c2ccccc2)n1	none
N#CC1=C(N)Oc2n[nH]c(-c3cccs3)c2C1c1ccoc1 (configuration not stated)	none
O=C(O)c1cccc(NC2=C(N3CCOCC3)C(=O)c3ccccc3C2=O)c1	TDP2 absorb 37 | TDP2 confirm 51
COc1cccc(CC(O)CC2c3c(cc4c(c3OC)OCO4)CCN2C)c1 (configuration not stated)	none
O=C(NCc1cccnc1)c1ccc2c(c1)N(Cc1ccccc1)CCS2	TDP2 absorb 24.9 | TDP2 confirm inactive
CC(c1ccccc1)N1CC[C@H]2C=CC[C@@H](C(=O)Nc3ccc(F)c(F)c3)[C@H]2C1=O (some centres not stated)	none
COC(=O)c1cc2c(c3c4cc(OC)ccc4n(S(=O)(=O)c4ccc(F)cc4)c13)C(=O)N(CC(C)C)C2	none
Cc1nn(-c2ccccc2)c2c1C(c1c(C)[nH]c(C#N)c1C)C(C#N)=C(N)O2 (configuration not stated)	TDP2 absorb 35 | TDP2 confirm inactive
CCN(CC)c1ccc2cc(-c3nc(-c4cc5ccccc5oc4=O)cs3)c(=O)oc2c1	TDP2 absorb 31.6 | TDP2 confirm inactive
NC(=O)C1CCN(C2=C(NS(=O)(=O)c3ccc(Br)cc3)C(=O)c3ccccc3C2=O)CC1	TDP2 absorb 38 | TDP2 confirm inactive
O=C(COC(=O)CCc1nc2ccccc2c(=O)[nH]1)Nc1c(Cl)cccc1C(F)(F)F	TDP2 absorb 57.4 | TDP2 confirm inactive
C/C(Cn1cnc([N+](=O)[O-])n1)=N\NC(=O)c1ccccc1O	none
CSc1nnc(NC(=O)c2ccc3c(c2)OCO3)s1	none
CCN(CC)C(=O)CC[C@H]1CC[C@]2(CCCN(Cc3nccs3)C2)O1	none
CC(C)(C)NC(=O)C(=O)NC(=O)c1c(F)cccc1Cl	TDP2 absorb 43.4 | TDP2 confirm inactive
Cc1ccccc1OCC(O)CN1CCN(CC(O)COc2ccccc2C)C(C)C1 (configuration not stated)	TDP2 absorb 26 | TDP2 confirm inactive
Cc1[nH][nH]c(=O)c1C(c1c(C)[nH][nH]c1=O)c1cn(C)c2ccccc12	TDP2 absorb 48.7 | TDP2 confirm inactive
Cc1cc(C)c(C#N)c(SCC(=O)N(CCC#N)c2ccc3c(c2)OCCO3)n1	TDP2 absorb 25 | TDP2 confirm inactive
CC(C)NC(=O)C(=O)Nc1cc2c3c(c1)C(C)C(=O)N3CCC2 (configuration not stated)	TDP2 absorb 33.6 | TDP2 confirm inactive
Cc1ccc(S(=O)(=O)N(C)CC(=O)Nc2cccc(C)n2)cc1	TDP2 absorb 80.0 | TDP2 confirm inactive
Cc1ccc(-n2nc3c(=O)n(CCCC(=O)NCc4ccc(C)o4)nc(C)c3c2C)cc1	TDP2 absorb 25 | TDP2 confirm inactive
COc1ccc(-c2ccc(C(c3c(C)[nH][nH]c3=O)c3c(C)[nH][nH]c3=O)o2)c([N+](=O)[O-])c1	TDP2 absorb 67.1 | TDP2 confirm inactive
Oc1cncc(Cc2ccccc2)c1	TDP2 absorb 24.9 | TDP2 confirm inactive
Cc1ccc(CNC(=O)CN(C(=O)C2(C)CC(=O)N=C3C=CC=CN32)c2cc(C)ccc2C)cc1 (configuration not stated)	TDP2 absorb 26 | TDP2 confirm inactive
COc1ccc(C2C(C(=O)Nc3cc(OC)c(OC)c(OC)c3)CCC(=O)N2c2ccc(OC)cc2)cc1 (configuration not stated)	none
CC(=O)N/N=C/c1c(C)[nH]n(-c2ccccc2)c1=O	TDP2 absorb 28 | TDP2 confirm inactive
O=C(Nc1ccc(S(=O)(=O)N2CCCCC2)cc1)C1CC(=O)N(c2ccc(Cl)cc2)C1 (configuration not stated)	TDP2 absorb 24.8 | TDP2 confirm inactive
CCOC(=O)c1csc(N)n1	none
CC(=O)C1=C(C)NC2(O)c3ccccc3C(=O)C12O (configuration not stated)	none
Cc1cc(Cl)c(OCCOCCN2CCN(C)CC2)c(Br)c1	TDP2 absorb 34.2 | TDP2 confirm inactive
CCCCNS(=O)(=O)CC1NCc2cc(OC)ccc21 (configuration not stated)	none
CCN1CCN(C2=C(NS(=O)(=O)c3ccccc3)C(=O)c3ccccc3C2=O)CC1	TDP2 absorb 28 | TDP2 confirm inactive
COc1ccc(Cc2nnc(SCC(=O)NC(C)c3ccccc3)o2)cc1 (configuration not stated)	TDP2 absorb 72 | TDP2 confirm inactive
CCOC(=O)C1CCCN(C(=O)c2cc3c(=O)n(C)c4ccccc4c3n2C)C1 (configuration not stated)	TDP2 absorb 40.5 | TDP2 confirm inactive
CN(CCOc1ccccc1)CC(=O)Nc1cccc(Br)c1	TDP2 absorb 32 | TDP2 confirm inactive
CCCCCNC(=O)C(C1CC1)n1c(=O)c(-c2ccco2)nc2ccccc21 (configuration not stated)	TDP2 absorb 54 | TDP2 confirm inactive
COC(=O)[C@]12C[C@H](CC(=O)NCc3ccc(OC)c(OC)c3)C(=O)N(Cc3ccc(Cl)cc3Cl)C1=C[C@H](C(C)(C)C)O[C@@H]2C	none
O=C1CCCC2=C1C1(O)C(=O)c3ccccc3C1(O)O2 (configuration not stated)	TDP2 absorb 52.6 | TDP2 confirm 58.7
CC(CCc1ccccc1)NC(=O)CNC(=O)N1CC(=O)Nc2ccccc21 (configuration not stated)	TDP2 absorb 25.1 | TDP2 confirm inactive
COc1ccc2nc(NC(=O)CSc3ccccc3)sc2c1	TDP2 absorb 25.7 | TDP2 confirm inactive
Cc1nc2sc(C(=O)NCc3ccc4c(c3)OCO4)c(N)c2c(C)c1Cl	none
Cc1ccc(S(=O)(=O)c2c[nH]c3cc4c(cc3c2=O)OCO4)cc1	TDP2 absorb 26.1 | TDP2 confirm inactive
CC(=O)N(C1=C(Cl)C(=O)c2ccccc2C1=O)C1CCCCC1	TDP2 absorb 57.0 | TDP2 confirm 46.7
Cc1c(NC(=O)C(C)OC(=O)c2ccc([N+](=O)[O-])s2)c(=O)n(-c2ccccc2)n1C (configuration not stated)	TDP2 absorb 44 | TDP2 confirm 32
CCc1nnc(NC(=O)CN2CCN(Cc3ccccc3C)CC2)s1	none
COc1cc(C(=S)N2CCCCC2)ccc1OCC(=O)Nc1ccc(F)cc1	TDP2 absorb 50.5 | TDP2 confirm inactive
COc1cc(C2C(C#N)=C(N)Oc3n[nH]c(-c4cccs4)c32)cc(OC)c1O (configuration not stated)	TDP2 absorb 37.1 | TDP2 confirm inactive
